What is called inhibition is the share of the control response that was lost under treatment.

Results on one compound are retold here after PubChem BioAssay AID504483 (The Scripps Research Institute Molecular Screening Center, 2011).

The target in this assay is Platelet-activating factor acetylhydrolase (Mus musculus) (UniProt Q60963). The assay is described as follows: mouse pPAFAH inhibition, late-stage follow-up, selectivity assay for PAFAH2 inhibitor project, cell lysate, gel-based competitive ABPP, COS-7 proteome, fluorescence (AID 504483). Conditions: murine pPAFAH, gel ABPP FP-Rh, at 1 µM (top of the series). The procedure, abridged: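 System: soluble COS-7 proteome expressing murine pPAFAH; Amount: proteome 1 mg/mL; Reagent: rhodamine fluorophosphonate probe FP-Rh, 2 µM final; Times: compound 30 min at 25 °C, FP-Rh 30 min; Measured by: in-gel fluorescence scan after SDS-PAGE, band integrated optical density; Measure: % inhibition versus DMSO control; Benchmarks: DMSO-only high, blank-gel background low.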

Each structure is given as a SMILES string. The source made the active and inactive calls.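 Rule for the calls: active = inhibition of the enzyme at or above 50% at 0.1 µM compound; inactive = the rest.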

Chain of Platelet-activating factor acetylhydrolase (Mus musculus) (Q60963 whole entry, looked up): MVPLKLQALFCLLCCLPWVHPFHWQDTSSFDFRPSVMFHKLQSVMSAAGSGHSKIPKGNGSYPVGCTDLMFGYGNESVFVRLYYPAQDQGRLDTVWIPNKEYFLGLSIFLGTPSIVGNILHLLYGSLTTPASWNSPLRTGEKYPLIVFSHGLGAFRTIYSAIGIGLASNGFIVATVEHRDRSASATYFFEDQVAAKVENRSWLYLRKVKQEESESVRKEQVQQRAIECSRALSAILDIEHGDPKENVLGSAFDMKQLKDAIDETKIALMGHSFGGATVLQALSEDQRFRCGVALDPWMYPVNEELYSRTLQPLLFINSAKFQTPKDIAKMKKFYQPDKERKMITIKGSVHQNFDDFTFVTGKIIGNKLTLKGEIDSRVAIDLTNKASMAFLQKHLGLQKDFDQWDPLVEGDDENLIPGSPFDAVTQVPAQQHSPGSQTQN

On to `O=C(N1CCCC1)n1ncc(-c2ccc(-c3ccccc3)cc2)n1`, for which the inhibition is 85% (inactive).
